Screening data as filed in PubChem.
The list is not random: actives were taken first. Their share in the collection is about 1.5%.
EBI2 antag – EBI2 receptor antagonists, beta-arrestin recruitment, primary screen, cell-based, luminescence, 7a,25-OHC stimulation, uHTS. 360,000 tested, 0.81% active. G-protein coupled receptor 183 (Homo sapiens), P32249. 7a,25-OHC stimulated. AID 651636, 2012. inhibition, % at 5 µM; in the data active = inhibition above about 38%;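 note: enzyme fragment complementation signal reports receptor beta-arrestin coupling in cells; 0% = agonist plus DMSO wells and 100% = wells without agonist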
APJ antagonist – antagonists of human apelin receptor APJ, primary screen, CHO-K1 cells, beta-arrestin complementation, luminescence | P35414 | inhibition, % at 20 µM | 330,000 tested, 0.32% active;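 active = inhibition above about 40% at 20 µM, limit read from the data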;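 note: cells challenged with 10 nM apelin-13 agonist together with compound; plate controls were apelin-13 plus DMSO wells for no effect and DMSO wells lacking apelin-13 for full effect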
Target sequence (P35414 whole entry, looked up): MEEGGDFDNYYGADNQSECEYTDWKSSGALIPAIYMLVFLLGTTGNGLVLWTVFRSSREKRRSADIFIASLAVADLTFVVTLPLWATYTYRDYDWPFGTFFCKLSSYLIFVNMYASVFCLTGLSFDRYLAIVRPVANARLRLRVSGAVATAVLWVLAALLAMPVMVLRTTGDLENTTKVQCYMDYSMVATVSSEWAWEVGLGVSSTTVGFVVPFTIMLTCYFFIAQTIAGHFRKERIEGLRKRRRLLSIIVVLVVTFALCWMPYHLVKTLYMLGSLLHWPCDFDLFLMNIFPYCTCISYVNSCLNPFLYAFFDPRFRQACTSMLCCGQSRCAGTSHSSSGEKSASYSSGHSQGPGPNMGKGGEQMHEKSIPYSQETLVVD
CCR6 antagonist – CCR6 receptor antagonists, primary screen, cell-based, CHO-K1, luminescence, beta-arrestin, uHTS. C-C chemokine receptor type 6 (Homo sapiens), P51684. CHO-K1 CCR6 PathHunter beta-arrestin, CCL20-stimulated. inhibition, % at 20 µM. 340,000 tested, 0.49% active. AID 493098, 2011;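 active = compounds whose inhibition of the agonist-driven luminescence signal at 20 µM reaches about 50%, limit read from the data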;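 note: cells stimulated with CCL20 at 14 nM final; plate controls were DMSO with CCL20 for no effect and DMSO without agonist for full effect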
APJ ag – agonists of human apelin receptor APJ, primary screen, CHO-K1 cells, PathHunter beta-arrestin, luminescence; P35414; 0% DMSO wells, 100% apelin; activation, % at 20 µM; 330,000 tested, 0.11% active; AID 2520, 2010;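 active = activation more than six SD over the plate average, tested at 20 µM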;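 note: 0% = DMSO alone and 100% = apelin-13 at 10 nM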
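Assay system – PathHunter CHO-K1 APJ (AGTRL-1) beta-arrestin reporter cells · Compound – one dose, 20 µM compound, 1% DMSO · Timing – compound 90 min 25 °C, reagent 1 h · Measured by – luminescence from split beta-galactosidase complementation, Galacton Star/Emerald II substrate · Measure – beta-arrestin recruitment to APJ as agonist activity, luminescent signal · Benchmarks – DMSO vs Apelin-13 10 nM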
CXCR6 block – CXCR6 receptor inhibitors, primary screen, cell-based, beta-arrestin, luminescence, CHO-K1 PathHunter, 1536-well; C-X-C chemokine receptor type 6 (Homo sapiens), O00574; inhibition, % at 20 µM; 360,000 tested, 0.36% active; AID 602244, 2012; in the data active = inhibition above about 34%, passing the limit was not always enough;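 note: antagonist mode with CXCL16 agonist at 10 nM final; 0% = 10 nM CXCL16 with DMSO and 100% = unstimulated wells without agonist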
Target sequence (O00574 whole entry, looked up): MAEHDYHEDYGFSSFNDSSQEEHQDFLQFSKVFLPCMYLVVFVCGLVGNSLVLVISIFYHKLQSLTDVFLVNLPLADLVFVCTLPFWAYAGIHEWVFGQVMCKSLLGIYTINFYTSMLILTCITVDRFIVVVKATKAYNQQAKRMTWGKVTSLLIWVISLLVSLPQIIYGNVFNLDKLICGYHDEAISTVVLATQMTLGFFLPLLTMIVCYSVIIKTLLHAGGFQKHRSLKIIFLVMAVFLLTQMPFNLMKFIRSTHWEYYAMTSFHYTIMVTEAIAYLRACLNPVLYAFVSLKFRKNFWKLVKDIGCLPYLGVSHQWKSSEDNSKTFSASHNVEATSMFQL
EBI2 conf – EBI2 antagonist hit retest, beta-arrestin, confirmation, cell-based, single concentration, luminescence, 7a,25-OHC stimulation; shares compounds with EBI2 antag; 7a,25-OHC antagonism; inhibition, % at 5 µM; 2,400 tested, 29% active; AID 651997, 2013;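 active = inhibition of at least 50%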
EBI2 agonist – EBI2 agonist activity of antagonist hits, confirmation, counter-screen for EBI2 antagonist project, cell-based, single concentration, agonist mode, luminescence. shares compounds with EBI2 antag. EBI2-expressing cells, 60 min; 0% vehicle, 100% 7α,25-dihydroxycholesterol control. activation, % at 5 µM. 2,400 tested, under 10 active;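 active = activation of at least 50%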
bGal cs – E. coli beta-galactosidase enzyme inhibition, confirmation, counter-screen for EBI2 antagonist project, biochemical, luminescence, single concentration; shares compounds with EBI2 antag; 2,400 tested, 1% active; inhibition, % at 5 µM; AID 652176, 2013; purified beta-galactosidase, luminescent Galacton Star, 15 min;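 active = replicate-average signal at least 3 plate SD below neutral wells, shown as high inhibition, flagging enzyme-inhibiting false positives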;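 note: 0% = DMSO wells with enzyme and 100% = wells lacking enzyme; higher means stronger loss of beta-gal luminescence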
An asterisk follows results filed as active; . = no result shown.

SMILES | EBI2 antag | APJ antagonist | CCR6 antagonist | APJ ag | CXCR6 block | EBI2 conf | EBI2 agonist | bGal cs
CCOC(=O)N1CCN(C(=O)c2cc3c(=O)[nH]c4ccccc4c3s2)CC1 | 77.0* | -6.4 | 3.0 | 2.3 | -7.0 | 70.0* | -0.5 | 6.0
COc1cccc(-c2cc(C(=O)N3CCN(Cc4ccccc4)CC3)no2)c1 | 51.1* | -12.4 | -7.7 | -5.7 | -0.9 | 28.8 | -0.4 | -8.0
COc1ccccc1N1CCN(C(=O)c2cccc(S(=O)(=O)Nc3ccccc3F)c2)CC1 | -5.6 | 1.4 | 7.1 | 3.2 | 0.3 | . | . | .
COc1cc(C=C2CN(C)C(=O)C2=O)ccc1O | 6.5 | . | . | . | 32.5 | . | . | .
O=C(O)c1ccc(S(=O)(=O)c2ccc3c(c2)C(=O)N(c2ccc(Br)cc2)C3=O)cc1 | -6.4 | 16.3 | 6.7 | 1.9 | 3.0 | . | . | .
Cc1ccc(S(=O)(=O)N2CCN(C(=O)COc3ccc(Br)cc3)CC2)cc1 | 93.6* | -2.9 | 27.5 | -2.7 | -5.6 | 72.5* | -1.1 | -14.4
O=C(/C=C/c1cn(-c2ccccc2)nc1-c1cccnc1)c1ccco1 | 44.3* | -4.0 | 14.5 | 1.0 | 7.7 | 65.1* | 2.6 | 2.4
CC(C)c1nc2ccc(Br)cn2c1NC1CCCC1 | -19.9 | -7.2 | -3.5 | -3.2 | 4.1 | . | . | .
O=C(Nc1ccc(Oc2ccccc2)nc1)C1CCCCN1Cc1ccco1 (configuration not stated) | 54.4* | 3.9 | 15.4 | -0.7 | -5.2 | 24.8 | 0.2 | 3.6
COc1ccc(OCCCC(=O)N2CCN(S(=O)(=O)c3cccc(F)c3)CC2)cc1 | 57.7* | 11.3 | 9.6 | -3.3 | -9.1 | 29.4 | 0.1 | 3.4
COc1ccc(OCCN2CCC(C(=O)NC(c3ccc(F)cc3)c3ccc4ccccc4n3)CC2)cc1 (configuration not stated) | 52.9* | . | . | . | 10.4 | 35.5 | -0.1 | 4.2
COc1ccc(-c2cc3nc(-c4ccccc4)cc(N4CCN(C(=O)c5ccccc5)CC4)n3n2)cc1 | 37.6 | . | . | . | 1.5 | . | . | .
COc1ccc(Cl)c(NC(=O)C/C(C)=N/NC(=O)CCc2ccccc2)c1 | 2.7 | 2.2 | 4.1 | -3.1 | 9.2 | . | . | .
COc1ccc(C(=O)Nc2ccc(N3CCN(Cc4ccccc4)CC3)cc2)cc1 | -7.5 | 8.3 | -9.0 | -1.5 | -7.3 | . | . | .
O=C(/C=C/c1ccc(Br)cc1)c1ccc(NC(=O)c2ccco2)cc1 | 42.9* | 4.9 | 0.5 | -1.3 | 2.5 | 8.6 | -1.2 | -7.8
CC(C)C[C@H]1CNC(=S)N1CC1CCCN1C[C@H](CC(C)C)N1C[C@H](Cc2ccc(O)cc2)N(CC2CCCCC2)C1=S (some centres not stated) | 30.9 | . | 8.8 | . | 8.4 | . | . | .
Cc1cc(S(=O)(=O)N2CCCCC2)ccc1OCC(=O)N1CCOCC1 | -8.1 | -6.1 | 3.1 | 4.0 | 1.0 | . | . | .
O=C(c1cccc(F)c1)N1CCN(C(=O)c2cc(-c3ccc(Cl)cc3Cl)on2)CC1 | 44.5* | 1.1 | 20.4 | -0.7 | 9.8 | 28.0 | -1.1 | -12.1
COc1ccccc1N1CCN(C(=O)c2oc3cc(C)c(C)cc3c2C)CC1 | 59.4* | . | 12.4 | . | -3.8 | 31.8 | 0.5 | 8.3
CCc1ccc(/C=C/C(=O)c2ccc(S(=O)(=O)N(C)C)cc2)cc1 | 85.8* | 2.0 | 4.8 | 3.0 | -2.0 | 59.9* | 0.1 | -18.8
O=C(c1ccc2ccccc2c1)N1CCN(c2ccc([N+](=O)[O-])c(N3CCOCC3)c2)CC1 | 47.2* | -13.9 | 6.6 | -2.9 | -2.9 | 33.9 | 0.2 | 6.8
COc1ccc(-n2c(Cc3cccn3C)nnc2SCC(=O)Nc2cccc(F)c2)cc1 | 55.8* | 26.3 | 11.6 | -5.9 | 1.4 | 6.9 | -1.2 | -8.7
N#Cc1ccc(OCc2noc(-c3ccsc3)n2)cc1 | -4.0 | 18.9 | 11.2 | -0.4 | -3.7 | . | . | .
CC1(C(=O)Nc2cnc3ccccc3c2)CCN1C(=O)c1ccccc1CCc1ccccc1 (configuration not stated) | 47.7* | . | . | . | 7.8 | 37.3 | -0.2 | -17.3
CCN1CCN(C(=O)/C=C/c2cccc(Cl)c2)CC1 | 75.1* | 11.0 | 5.5 | -5.9 | -3.0 | 34.2 | 1.2 | 2.5
SMILES | EBI2 antag | APJ antagonist | CCR6 antagonist | APJ ag | CXCR6 block | EBI2 conf | EBI2 agonist | bGal cs
COc1ccccc1CC(=O)N1CCN(c2cccc(C(F)(F)F)c2)CC1 | 5.4 | 1.2 | 14.0 | -0.6 | -5.4 | . | . | .
CCc1ccc(N2CC(C(=O)Nc3cc(C)ccc3F)CC2=O)cc1 (configuration not stated) | 52.7* | -3.3 | 1.3 | 1.6 | 3.1 | 46.4 | 0.2 | 8.9
CCOc1cccc(-c2c(C(=O)N/N=C(\C)c3cccnc3)nnn2-c2nonc2N)c1 | 0.6 | -4.4 | 16.3 | 0.6 | -2.7 | . | . | .
Cc1nc2c(OCc3ccc(Cl)cc3Cl)cccn2c1N(C)Cc1cccs1 | 42.0* | . | . | . | 24.8 | 29.4 | -0.7 | -12.4
O=C(CCC1CCCC1)NNC(=O)COc1ccc(Br)cc1 | 78.8* | 6.1 | -0.8 | -0.5 | 2.1 | 36.9 | -0.5 | -7.2
C=CCNC(=S)N/N=C/c1cn(-c2ccccc2)nc1-c1ccc(OC)cc1 | 44.7* | -16.6 | -17.7 | 2.3 | 10.2 | 35.2 | 0.8 | 6.7
COc1ccc(NC(=O)c2sc(SC)nc2N)cc1 | 6.4 | 7.3 | 8.0 | 4.9 | -1.4 | . | . | .
CCOc1cccc(NC(=O)c2ccc(S(=O)(=O)N(C)C)cc2)c1 | 46.1* | 2.1 | 12.1 | -0.7 | -5.4 | 33.2 | -1.0 | -11.3
Cc1cc(CNCCN(C)C)c(C)n1-c1cc(S(=O)(=O)N2CCOCC2)ccc1N1CCCC1 | -12.1 | . | 11.9 | . | 3.4 | . | . | .
O=C(Nc1ccccc1)c1ccc(CN2CCC(Cc3ccccc3)CC2)cc1 | 64.7* | 9.0 | 19.2 | -3.7 | 10.6 | 31.8 | -0.6 | 5.7
CCc1csc(CNC(=O)C2CCC(=O)N(Cc3cccc(F)c3)C2)n1 (configuration not stated) | 3.4 | 4.4 | 17.3 | -1.3 | -5.9 | . | . | .
COc1ccc(CCNC(=O)c2cnc3ccccc3n2)cc1 | -3.0 | 0.2 | 16.1 | -0.9 | -2.6 | . | . | .
Cc1ccc(NC(=O)c2ccc([N+](=O)[O-])o2)c(C)c1 | -4.2 | -56.4 | -15.5 | 0.7 | -27.8 | . | . | .
